# Screens as filed in PubChem.
# H69AR inhibit: blocks growth of human H69AR lung tumor cells. H69AR lung tumor viability, ATP luminescence, 72 h; stronger effect = lower value. viability, % at 10 µM. hit rate 6% among 85,000;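 active = viability at or below 40%; inactive = viability above 40%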;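 also: multidrug resistant small cell line overexpressing MRP-1 efflux transporter; 100% = mean luminescence of untreated control wells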
# Fibroblast inh: blocks proliferation of human lung fibroblasts; LL 47 human lung fibroblast viability, ATP luminescence; stronger effect = lower value; viability, % at 10 µM; hit rate 1.1% among 85,000;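 active = viability at or below 50% in the single dose screen; inactive = viability above 50%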;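 also: compound exposure lasted 72 h before the ATP readout; 100% = median luminescence of untreated cell-only wells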
#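 Test system: LL 47 human lung fibroblasts / Quantity: 1,150 cells in each well / Medium: IMEM growth medium with 15% fetal bovine serum / Incubation: 72 h compound exposure at 37 °C after overnight plating / Detection: CellTiter-Glo luminescence measuring cellular ATP / Read-out: % viability versus median cells-only luminescence / Benchmarks: cell-only wells, no compound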
# HUVEC prolif 384: inhibitors of human endothelial cell proliferation; AID 648; HUVEC proliferation, CellTiter-Glo luminescence, 72 h; stronger effect = lower value; viability, % at 10 µM (by protocol); hit rate 1.1% among 86,000;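 active = viability at or below 30%; inactive = viability above 30%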;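 also: 100% = median luminescence of DMSO-only cell control wells on each plate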
# MT1-MMP txn act: MT1-MMP promoter transcription activation. HT1080 MT1-MMP promoter luciferase reporter, luminescence, overnight; stronger effect = higher value. activation factor at 10 µM. hit rate 0.16% among 86,000. AID 750;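 active = activation factor of at least 2 for MT1-MMP transcription at 10 µM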
# Pyk2 oligo antag: antagonists of human Pyk2 oligomerization; Q14289; Q293 cells, Pyk2 FERM NanoBiT luminescence; stronger effect = lower value; z-score (the deposit names both 25 µM and 10 µM); hit rate 0.83% among 99,000; AID 1347419;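 active = Z-score of -3 or lower, scaled per plate to the spread of control and sample wells; inactive = z-score above -3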;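 also: negative z-score means lost luminescence so less FERM oligomerization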
# Target sequence (Q14289 whole entry, looked up): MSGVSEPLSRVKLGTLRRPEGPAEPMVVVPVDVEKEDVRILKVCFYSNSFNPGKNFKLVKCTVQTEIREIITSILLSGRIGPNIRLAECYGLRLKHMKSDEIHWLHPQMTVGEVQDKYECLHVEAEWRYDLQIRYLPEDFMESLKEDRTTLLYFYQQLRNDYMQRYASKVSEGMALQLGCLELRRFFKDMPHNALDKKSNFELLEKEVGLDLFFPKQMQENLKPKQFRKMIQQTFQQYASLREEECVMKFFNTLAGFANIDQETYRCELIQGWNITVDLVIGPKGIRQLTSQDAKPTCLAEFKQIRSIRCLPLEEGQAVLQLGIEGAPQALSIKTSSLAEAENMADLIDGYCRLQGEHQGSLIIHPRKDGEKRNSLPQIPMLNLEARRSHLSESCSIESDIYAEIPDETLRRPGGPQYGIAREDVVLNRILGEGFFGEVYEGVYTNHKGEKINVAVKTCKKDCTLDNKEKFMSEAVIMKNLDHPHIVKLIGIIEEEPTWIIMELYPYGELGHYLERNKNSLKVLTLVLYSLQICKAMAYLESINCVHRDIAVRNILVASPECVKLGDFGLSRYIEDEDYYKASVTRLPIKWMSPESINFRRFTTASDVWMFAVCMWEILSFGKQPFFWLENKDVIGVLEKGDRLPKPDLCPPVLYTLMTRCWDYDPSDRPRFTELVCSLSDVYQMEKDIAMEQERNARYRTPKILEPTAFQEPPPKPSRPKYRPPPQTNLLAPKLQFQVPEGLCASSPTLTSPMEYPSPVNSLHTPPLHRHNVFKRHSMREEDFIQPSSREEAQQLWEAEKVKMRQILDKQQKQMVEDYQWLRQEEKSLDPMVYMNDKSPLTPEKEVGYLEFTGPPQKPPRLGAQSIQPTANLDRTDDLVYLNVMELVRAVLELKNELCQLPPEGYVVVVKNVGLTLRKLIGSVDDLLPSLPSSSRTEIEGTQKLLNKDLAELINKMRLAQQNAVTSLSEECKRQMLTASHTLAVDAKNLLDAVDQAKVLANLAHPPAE
# Jurkat viability: reduces viability or proliferation of Jurkat cells | hit rate 1.2% among 56,000 | Jurkat E6.1 viability, ATP luminescence, 48 h | inhibition, % at 4 µM;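 active = inhibition above the mean inhibition of all tested compounds plus 3 SD, cut at about 28% in these data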
# Active calls of the source: *; · = not tested or not shown. Most compounds without a hit are left out; they make up all but 5.9% or so of the library.
SMILES,H69AR inhibit,Fibroblast inh,HUVEC prolif 384,MT1-MMP txn act,Pyk2 oligo antag,Jurkat viability
Cc1ccccc1/C=c1\s/c(=C\C(=O)C(C)(C)C)[nH]c1=O,19*,69,52,·,-1.7,·
COc1ccc2nc(-n3c(O)c(C4=c5ccccc5=NC4=O)[nH]c3=S)sc2c1,·,·,·,·,-3.2*,·
CC(C(=O)Nc1sc2c(c1C(=O)NCc1ccco1)CCCC2)N1C(=O)c2ccccc2C1=O (centres undefined),23*,100,85,1.2,1.6,·
COc1ccc(N2C3=C(CC4=C2CC(C)(C)CC4=O)C(=O)CC(C)(C)C3)cc1,89,6.0*,10*,1.1,1.1,·
COc1cc(N2C(=O)NC3CC2(C)Oc2ccc(Br)cc23)cc(OC)c1OC (centres undefined),92,105,98,1,·,-4
Cc1onc(-c2c(F)cccc2Cl)c1C(=O)N1CCCc2ccccc21,19*,85,63,1.2,-0.75,·
O=C(CSc1nc(-c2ccco2)cc(C(F)(F)F)n1)NCCc1ccccc1,79,96,100,1.2,2.2,-6
Cc1cc(C)n(CCc2nc3c4ccccc4nc(SCc4ccc(C#N)cc4)n3n2)n1,86,113,77,1.1,·,-7
O=c1cc(C(F)(F)F)nc(-c2ccccc2)[nH]1,93,94,89,1.2,1.2,-3
CCc1nc2sc3c(c2c(=O)n1NC(=O)CCl)CCCC3,12*,97,82,1.2,-0.41,·
O=C(Nc1sc2c(c1C(=O)NC1CC1)CCCCCC2)c1ccco1,30*,99,93,1.2,-1.2,-3
COC(=O)[C@@H]1C[C@@H]2CC[C@@H](O)C[C@@H]2N1Cc1ccccc1OS(=O)(=O)c1ccc(C)cc1,·,·,·,1,·,·
O=C(Nc1cc2c(oc1=O)CCCC2=O)c1ccc(Cl)cc1,·,·,·,·,0.63,·
CCn1c(SCC(=O)Nc2nc(-c3ccccc3)cs2)nnc1-c1ccccc1O,104,103,74,·,-3.1*,18
Cc1ccccc1Nc1nc(Nc2ccccc2C)nc(SC2=NCCS2)n1,98,102,78,·,-1.8,·
Cc1cccc(Nc2nc(-c3cccs3)cs2)n1,62,89,80,2.3*,-0.11,·
O=C(Nc1ccc(N2CCN(C(=O)c3ccccc3)CC2)c(Cl)c1)c1ccc(Br)o1,·,·,·,1,-2.1,·
CCOC(=O)C1=C(N)n2c(s/c(=C/c3ccccc3)c2=O)=C(C(=O)OCC)C1c1ccccc1 (centres undefined),9.5*,66,99,1,·,·
Cc1csc2nc(CNC(=O)C3CC=CCC3C(=O)O)cn12 (centres undefined),98,95,91,1.1,·,-13
CC(C)(C)c1cc(NC(=O)COc2ccc(Br)cc2)n(-c2ccccc2)n1,·,·,·,·,-0.51,·
Cc1cc(C)nc(NC(=O)/C=C/c2cccs2)c1,·,·,·,·,-0.29,·
CCOC(=O)C(=CNc1cccc(C)c1C)C(=O)OCC,·,·,·,·,-1.1,·
COC(=O)C(NC(C)=O)(Nc1nc(C)cs1)C(F)(F)F (centres undefined),96,95,90,1.2,0.5,·
Cc1noc(C)c1CSc1nc2[nH]ncc2c(=O)n1-c1ccccc1,·,·,·,0.4,2.2,83*
CC(=O)Nc1ccc(N2C(C(C)=O)=NN(c3ccccc3)C2c2cccs2)cc1 (centres undefined),80,102,104,1.3,-2.7,·
SMILES,H69AR inhibit,Fibroblast inh,HUVEC prolif 384,MT1-MMP txn act,Pyk2 oligo antag,Jurkat viability
Cc1ccccc1NC(=O)Cc1nc(CSc2nnc(-c3ccc4c(c3)OCO4)o2)cs1,88,102,94,1.3,-0.35,·
CCc1c(C)c(C#N)c2nc3ccccc3n2c1NCC1CCCO1 (centres undefined),32*,100,104,1.1,-0.25,·
COc1ccc(Cn2c(CCC(=O)NCc3ccco3)nc3cccnc32)cc1,100,100,104,1.1,-0.36,3
COc1ccc(-n2c(SCC(=O)Nc3sc4c(c3C#N)CCCC4)nnc2-c2ccccc2OC)cc1,92,104,84,1.1,-2.4,·
COC(=O)[C@@H]1C[C@@]2(O)[C@@H](O)[C@@H](O)[C@@H](O)C[C@H]2N1Cc1ccc(C(C)(C)C)cc1,·,·,·,1.1,·,·
COc1ccccc1C(=O)N1CCNC(=O)C1CC(=O)Nc1cccc(C)c1 (centres undefined),95,104,94,1.2,1.7,·
O=C(/C=C/Sc1ccccc1)c1ccc(Cl)cc1,1.6*,33*,49,1.6,-0.29,·
CCOC(=O)c1nn(-c2ccccc2)c(-c2ccccc2)c1C(=O)c1ccccc1,·,·,·,·,-3.5*,·
CCCOc1ccc(/C=c2\sc3nc(-c4ccco4)nn3c2=O)cc1OCC,89,91,82,1.2,1.1,3
Cc1ccc2[nH]c(=O)c(CN(CCc3ccccc3)C(c3nnnn3Cc3ccco3)C(C)C)cc2c1 (centres undefined),·,·,·,·,·,5
